Assay results published in ChEMBL document CHEMBL4689842, “EUbOPEN Chemogenomics Library wave 1” (2021).

What was measured:
[1] = tested on: Fibroblast; test: Incucyte cell viability with human fibroblast; format: toxicity, cell-based; conditions: 10 µM, compound concentration 10 uM; also: filed as whole numbers so only -1 and 0 and 1 occur
[2] = tested on: HEK-293T; test: Multiplex assay against HEK293T; format: toxicity, cell-based; conditions: human;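 as to Population Tubulin-Different-Phenotype (%): share of the cells with healthy nuclei that show this phenotype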
Procedure, shortened: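 Hoechst33342, BioTracker Green Microtubule Cytoskeleton Dye, MitoTracker Red and Annexin V Alexa Fluor 680 were added to live cells at seeding, and imaging on a CQ1 microscope at 37°C and 5% CO2 followed compound addition. Gating by CellPathfinder machine learning separated cells into Hoechst high-intensity objects or normal cells, then normal cells into healthy, pyknosed or fragmented nuclei, then pyknosed cells into mitotic or apoptotic. Per cents of healthy-nucleus cells are reported for the tubulin, mitochondrial-mass and membrane-permeability phenotypes.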

[3] = 12 h, 1 µM, compound concentration 1 uM, replicate 1
[4] = 12 h, 1 µM, compound concentration 1 uM, replicate 2
[5] = 12 h, 10 µM, compound concentration 10 uM, replicate 1
[6] = 12 h, 10 µM, compound concentration 10 uM, replicate 2
[7] = 24 h, 1 µM, compound concentration 1 uM, replicate 1
[8] = 24 h, 1 µM, compound concentration 1 uM, replicate 2
[9] = 24 h, 10 µM, compound concentration 10 uM, replicate 1
[10] = 24 h, 10 µM, compound concentration 10 uM, replicate 2
[11] = 48 h, 1 µM, compound concentration 1 uM, replicate 1
[12] = 48 h, 1 µM, compound concentration 1 uM, replicate 2
[13] = 48 h, 10 µM, compound concentration 10 uM, replicate 1
[14] = 48 h, 10 µM, compound concentration 10 uM, replicate 2

## CC(C)N1CCC(C)(C)c2cc(C#Cc3ccc(C(=O)O)cc3)ccc21
[1]; 0 h, replicate number 1, timepoint 0 hours
  Growth Rate: 0
[1]; 6 h, replicate number 2, timepoint 6 hours
  Growth Rate: 0
[1]; 12 h, replicate number 1, timepoint 12 hours
  Growth Rate: 0
[1]; 12 h, replicate number 2, timepoint 12 hours
  Growth Rate: 1
[1]; 18 h, replicate number 1, timepoint 18 hours
  Growth Rate: 0
[1]; 24 h, replicate number 1, timepoint 24 hours
  Growth Rate: 0
[2]; [3]
  Population Apoptotic (%): 60%
  Population Fragmented Nuclei (%): 13%
  Population Healthy Nuclei (%): 45%
  Population Hoechst High Intensity Objects (%): 17%
  Population Membrane Permeable-Phenotype (%): 2%
  Population Mitochondria Different-Phenotype (%): 74%
  Population Mitotic Cells (%): 40%
  Population Normal (%): 82%
  Population Pyknosed Nuclei (%): 41%
  Population Tubulin-Different-Phenotype (%): 43%
  Total Cell Count: 278
[2]; [4]
  Population Apoptotic (%): 18%
  Population Fragmented Nuclei (%): 4%
  Population Healthy Nuclei (%): 54%
  Population Hoechst High Intensity Objects (%): 8%
  Population Membrane Permeable-Phenotype (%): 8%
  Population Mitochondria Different-Phenotype (%): 12%
  Population Mitotic Cells (%): 81%
  Population Normal (%): 91%
  Population Tubulin-Different-Phenotype (%): 6%
  Total Cell Count: 156
[2]; [5]
  Population Apoptotic (%): 52%
  Population Fragmented Nuclei (%): 51%
  Population Healthy Nuclei (%): 40%
  Population Hoechst High Intensity Objects (%): 64%
  Population Membrane Permeable-Phenotype (%): 5%
  Population Mitochondria Different-Phenotype (%): 66%
  Population Mitotic Cells (%): 47%
  Population Normal (%): 35%
  Population Pyknosed Nuclei (%): 8%
  Population Tubulin-Different-Phenotype (%): 23%
  Total Cell Count: 563
[2]; [6]
  Population Apoptotic (%): 16%
  Population Fragmented Nuclei (%): 32%
  Population Healthy Nuclei (%): 61%
  Population Hoechst High Intensity Objects (%): 44%
  Population Membrane Permeable-Phenotype (%): 4%
  Population Mitochondria Different-Phenotype (%): 12%
  Population Mitotic Cells (%): 83%
  Population Normal (%): 55%
  Population Pyknosed Nuclei (%): 5%
  Population Tubulin-Different-Phenotype (%): 5%
  Total Cell Count: 405
[2]; [7]
  Population Apoptotic (%): 58%
  Population Fragmented Nuclei (%): 13%
  Population Healthy Nuclei (%): 45%
  Population Hoechst High Intensity Objects (%): 19%
  Population Membrane Permeable-Phenotype (%): 6%
  Population Mitochondria Different-Phenotype (%): 52%
  Population Mitotic Cells (%): 41%
  Population Normal (%): 80%
  Population Pyknosed Nuclei (%): 41%
  Population Tubulin-Different-Phenotype (%): 49%
  Total Cell Count: 315
[2]; [8]
  Population Apoptotic (%): 14%
  Population Fragmented Nuclei (%): 4%
  Population Healthy Nuclei (%): 59%
  Population Hoechst High Intensity Objects (%): 4%
  Population Membrane Permeable-Phenotype (%): 7%
  Population Mitochondria Different-Phenotype (%): 4%
  Population Mitotic Cells (%): 85%
  Population Normal (%): 95%
  Population Pyknosed Nuclei (%): 35%
  Population Tubulin-Different-Phenotype (%): 10%
  Total Cell Count: 168
[2]; [9]
  Population Apoptotic (%): 37%
  Population Fragmented Nuclei (%): 56%
  Population Healthy Nuclei (%): 40%
  Population Hoechst High Intensity Objects (%): 62%
  Population Membrane Permeable-Phenotype (%): 6%
  Population Mitochondria Different-Phenotype (%): 37%
  Population Mitotic Cells (%): 62%
  Population Normal (%): 37%
  Population Pyknosed Nuclei (%): 4%
  Population Tubulin-Different-Phenotype (%): 21%
  Total Cell Count: 530
[2]; [10]
  Population Apoptotic (%): 0%
  Population Fragmented Nuclei (%): 29%
  Population Healthy Nuclei (%): 67%
  Population Hoechst High Intensity Objects (%): 46%
  Population Membrane Permeable-Phenotype (%): 3%
  Population Mitochondria Different-Phenotype (%): 6%
  Population Mitotic Cells (%): 100%
  Population Normal (%): 53%
  Population Pyknosed Nuclei (%): 3%
  Population Tubulin-Different-Phenotype (%): 9%
  Total Cell Count: 448
[2]; [11]
  Population Apoptotic (%): 43%
  Population Fragmented Nuclei (%): 15%
  Population Healthy Nuclei (%): 56%
  Population Hoechst High Intensity Objects (%): 17%
  Population Membrane Permeable-Phenotype (%): 6%
  Population Mitochondria Different-Phenotype (%): 29%
  Population Mitotic Cells (%): 56%
  Population Normal (%): 82%
  Population Pyknosed Nuclei (%): 28%
  Population Tubulin-Different-Phenotype (%): 27%
  Total Cell Count: 389
[2]; [12]
  Population Apoptotic (%): 11%
  Population Fragmented Nuclei (%): 9%
  Population Healthy Nuclei (%): 80%
  Population Hoechst High Intensity Objects (%): 2%
  Population Membrane Permeable-Phenotype (%): 5%
  Population Mitochondria Different-Phenotype (%): 2%
  Population Mitotic Cells (%): 88%
  Population Normal (%): 97%
  Population Pyknosed Nuclei (%): 10%
  Population Tubulin-Different-Phenotype (%): 9%
  Total Cell Count: 358
[2]; [13]
  Population Apoptotic (%): 37%
  Population Fragmented Nuclei (%): 57%
  Population Healthy Nuclei (%): 38%
  Population Hoechst High Intensity Objects (%): 66%
  Population Membrane Permeable-Phenotype (%): 7%
  Population Mitochondria Different-Phenotype (%): 12%
  Population Mitotic Cells (%): 62%
  Population Normal (%): 33%
  Population Pyknosed Nuclei (%): 3%
  Population Tubulin-Different-Phenotype (%): 3%
  Total Cell Count: 624
[2]; [14]
  Population Apoptotic (%): 0%
  Population Fragmented Nuclei (%): 23%
  Population Healthy Nuclei (%): 73%
  Population Hoechst High Intensity Objects (%): 52%
  Population Membrane Permeable-Phenotype (%): 4%
  Population Mitochondria Different-Phenotype (%): 1%
  Population Mitotic Cells (%): 100%
  Population Normal (%): 47%
  Population Pyknosed Nuclei (%): 2%
  Population Tubulin-Different-Phenotype (%): 5%
  Total Cell Count: 571
